# HCV NS3 hel inh: inhibitors of HCV NS3 helicase, primary screen, biochemical, Cy5 molecular beacon fluorescence; Hepatitis C virus NS3 helicase; NS3 helicase DNA unwinding; inhibition, % at 10.9 µM; 290,000 compounds, 0.56% hits;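 active = inhibition above the mean of all tested compounds plus 3 SD, set per campaign, cut at about 35% in these data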;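 also: 0% = DMSO wells and 100% = thioflavine S control wells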
#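 System: HCV NS3 helicase fragment; control set: DMSO and thioflavine S; technique: Cy5 fluorescence at 0 and 60 min, beacon hairpin quenching; reagent: beacon DNA duplex substrate plus ATP; replicates: singlicate; schedule: 1 h reaction at 25 °C, ATP-initiated; medium: MOPS buffer pH 6.5 with MgCl2, DTT, Tween20, BSA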
# HCV core dimer: inhibitors of HCV core protein dimerization, primary screen, biochemical, TR-FRET, high-throughput | 300,000 compounds, 0.33% hits | inhibition, % at 5 µM | TR-FRET GST/Flag-core106 dimerization, 1536-well;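 active = inhibition above the mean of all tested compounds plus 3 SD, set per screening campaign, cut at about 45% in these data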
#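 Assay system: Tagged HCV core106 pair (GST and Flag) | Buffer or medium: KF-containing HEPES buffer, pH 7.45, DTT, CHAPS, BSA | Also added: Eu donor and XL665 acceptor anti-tag antibodies | Dosing: One concentration, 5 µM, in 0.5% DMSO | Timing: 4 h at 22.5 °C | Technique: TR-FRET 671 and 617 nm emission | Repeats: Singlicate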
# ZTA counter: counter-screen for EBNA-1 inhibitors: inhibitors of Epstein-Barr virus ZTA; P03206; ZTA-DNA binding, fluorescence polarization; inhibition, % at 11 µM; 320,000 compounds, 0.15% hits; AID 2234; in the data active = inhibition above about 33%
# Target sequence (P03206 whole entry, looked up): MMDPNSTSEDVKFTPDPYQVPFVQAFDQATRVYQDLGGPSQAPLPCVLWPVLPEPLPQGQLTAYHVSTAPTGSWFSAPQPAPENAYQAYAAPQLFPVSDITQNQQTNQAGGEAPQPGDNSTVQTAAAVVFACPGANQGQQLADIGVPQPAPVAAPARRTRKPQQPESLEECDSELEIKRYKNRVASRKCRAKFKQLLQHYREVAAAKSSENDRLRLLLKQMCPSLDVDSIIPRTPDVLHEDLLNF
# EBNA-1 inh: EBNA-1 DNA-binding inhibitors, primary screen, biochemical, fluorescence polarization; 300,000 compounds, 0.34% hits; inhibition, % at 14.8 µM; in the data active = inhibition above about 28%
# SUMO HTRF inh: inhibitors of in vitro SUMOylation cascade, primary screen, biochemical, HTRF, uHTS | SUMO-conjugating enzyme UBC9 (Homo sapiens), P63279 | HTRF SUMOylation assay, SAE1/SAE2 + UBC9 | inhibition, % at 35 µM | 290,000 compounds, 0.36% hits; in the data active = inhibition above about 50%, passing the limit was not always enough
# Target sequence (P63279 whole entry, looked up): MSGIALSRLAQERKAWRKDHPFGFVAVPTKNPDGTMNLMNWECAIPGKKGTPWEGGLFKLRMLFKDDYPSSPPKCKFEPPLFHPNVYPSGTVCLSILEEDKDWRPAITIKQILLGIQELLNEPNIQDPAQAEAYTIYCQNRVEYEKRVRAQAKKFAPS
# NS3 hel confirm: HCV NS3 helicase inhibitors, retest, confirmation, biochemical, Cy5 molecular beacon fluorescence, triplicate; shares compounds with HCV NS3 hel inh; NS3 helicase DNA unwinding; inhibition, % at 10.9 µM; 1,600 compounds, 31% hits;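 active = inhibition above the mean of all tested compounds plus 3 SD, cutoff set per campaign, cut at about 36% in these data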
# DNA FID counter: compounds displacing fluorescent DNA intercalator, artefact control for HCV NS3 helicase inhibitor project, biochemical, FID fluorescence, triplicate. shares compounds with HCV NS3 hel inh. DNA fluorescent intercalator displacement. inhibition, % at 7.9 µM. 1,600 compounds, 4% hits; in the data active = inhibition above about 37%;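 also: 0% = vehicle and 100% = reference compound; higher means more displacement of ethidium bromide from the DNA hairpin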
# * marks the source's active call; other numbers are inactive results; x = not tested or not shown. Only some compounds are listed: those with a hit (about 1.4% of all), similar ones and a draw of the others.
SMILES,HCV NS3 hel inh,HCV core dimer,ZTA counter,EBNA-1 inh,SUMO HTRF inh,NS3 hel confirm,DNA FID counter
O=C1NC(=O)N(Cc2ccc(F)cc2)C(=O)/C1=C\C=C\c1ccco1,41*,13,6,0,26,32,20
Cn1c(O)c(/C=C/C=Nc2ccccc2)c(=O)n(C)c1=S,-2,-11,-3,10,8,x,x
Cc1c2ccncc2c(C)c2c1[nH]c1ccccc12,42*,-52,5,-6,-6,57*,83*
CC(C)c1ccc(N2C(=O)NC(=O)/C(=C/C=C/c3ccco3)C2=O)cc1,23,35,2,2,22,x,x
O=C1CN(O)C(c2ccccc2Cl)=c2cc(Br)ccc2=N1,-3,4,10,9,11,x,x
O=C(O)c1ccccc1NC(=O)N1C[C@H]2C[C@@H](C1)c1cccc(=O)n1C2,42*,0,10,-6,16,-9,8
CNC(=O)O/N=C/c1nn(C(=O)C(C)(C)C)cc1Br,-1,-3,0,8,6,x,x
Cn1cccc1/C=C1\C(=O)NC(=O)N(Cc2ccccc2)C1=O,13,5,13,5,15,x,x
O=c1[nH]c(=S)n(-c2ccc(Br)cc2)c(O)c1C=Nc1ccc(N2CCOCC2)cc1,37*,18,6,5,29,11,-14
CC(=O)N1CCN(c2ccc(N=Cc3c(O)n(-c4ccc(Cl)cc4)c(=O)[nH]c3=O)cc2)CC1,43*,30,6,-7,7,-11,-27
O=C1NC(=O)C(=Cc2ccc(-c3ccccc3[N+](=O)[O-])o2)C(=O)N1,45*,1,3,-14,15,-22,20
O=C1NC(=O)N(Cc2ccccc2)C(=O)/C1=C\c1ccco1,39*,3,9,-3,16,20,24
O=C(O)Cn1cc(/C=C2\C(=O)NC(=O)N(Cc3ccco3)C2=O)c2ccccc21,-1,12,21,14,35,x,x
NS(=O)(=O)c1ccc(-c2ccc(C=C3C(=O)NC(=O)NC3=O)o2)cc1,26,10,-14,-3,3,x,x
CCOC(=O)c1c(N)n(CCN2CCCCC2)c2nc3ccccc3nc12,1,8,15,5,18,x,x
Cc1ccccc1-n1c(O)c(C=Nc2ccc(N(C)C)cc2)c(=O)[nH]c1=O,43*,-12,172*,43*,-14,-12,-14
O=c1[nH]c(=S)n(-c2ccccc2F)c(O)c1C=Nc1ccc(N2CCOCC2)cc1,54*,2,45*,13,26,18,-24
CCCCN1C(=O)/C(=C/c2ccc(N(C)C)cc2)C(=O)N(Cc2ccco2)C1=O,26,34,7,-1,23,x,x
CCN(CC)C(=O)c1ccc(N(Cc2ccccc2)S(C)(=O)=O)cc1,-3,x,x,x,20,x,x
CCCCn1c(NS(=O)(=O)c2ccccc2)c(C(=O)OCC)c2nc3ccccc3nc21,37*,5,4,13,100*,58*,-39
CCOC(=O)C1(CCOc2ccccc2)CCN(Cc2ccc(C)s2)CC1,-13,-6,-19,-4,5,x,x
CNS(=O)(=O)c1ccc(-c2ccc(C=C3C(=O)NC(=O)NC3=O)o2)cc1,45*,4,3,2,15,-28,6
O=P1(NCCCn2cc[n+](Cc3nc4ccccc4[nH]3)c2)C=C(c2ccccc2)OC(c2ccccc2)=C1,-77,0,-11,9,-9,x,x
O=C1NC(=O)C(=Cc2ccc(-c3cc(Cl)ccc3[N+](=O)[O-])o2)C(=O)N1,14,x,x,x,21,x,x
Cn1cccc1/C=C1/C(=O)NC(=S)N(Cc2ccc(F)cc2)C1=O,45*,66*,4,18,16,78*,18
SMILES,HCV NS3 hel inh,HCV core dimer,ZTA counter,EBNA-1 inh,SUMO HTRF inh,NS3 hel confirm,DNA FID counter
CN1C(=O)C(=Cc2ccc(N3CCCCCC3)o2)C(=O)N(C)C1=S,10,9,-6,-5,2,x,x
CCCN1CCC[C@H](c2cccc(O)c2)C1,x,-2,-5,-11,x,x,x
ClCC(Br)CBr (configuration not stated),x,x,8,x,x,x,x
Cc1cc(/C=C2/C(=O)NC(=O)N(Cc3ccco3)C2=O)c(C)n1-c1ccccc1O,49*,2,-8,1,23,-17,11
CCN(CC)C(=O)c1ccc2c(c1)C1C=CCC1C(C(=O)O)N2 (configuration not stated),42*,x,x,x,29,86*,-3
O=C(c1cc(S(=O)(=O)N2CCC3(CC2)OCCO3)ccc1F)N1CCC2(CC1)OCCO2,5,1,14,-5,-2,x,x
O=c1[nH]c(=O)n(CCC2=CCCCC2)c(O)c1/C=N/N1CCOCC1,35,-7,-13,7,5,x,x
Cn1cccc1/C=C1/C(=O)NC(=O)N(Cc2ccc(F)cc2)C1=O,33,-2,14,3,20,x,x
Cc1ccccc1N1C(=O)/C(=C/c2ccco2)C(=O)NC1=S,81*,70*,69*,110*,97*,83*,21
O=c1[nH]c(=S)n(-c2ccccc2Cl)c(O)c1C=NCCN1CCNCC1,-6,x,x,x,-3,x,x
CCCCC(C)C(OC(=O)CC(CC(=O)O)C(=O)O)C(CC(C)CC(O)CCCCC(O)CC(O)C(C)N)OC(=O)CC(CC(=O)O)C(=O)O (configuration not stated),25,0,0,-2,-27,x,x
CCCCN1C(=O)/C(=C\c2ccco2)C(=O)N(CCc2ccccc2)C1=O,38*,25,12,8,22,69*,15
Cc1cc(C)cc(-n2c(O)c(C=Nc3ccc(N4CCOCC4)cc3)c(=O)[nH]c2=S)c1,15,8,12,-8,6,x,x
CCCCN1C(=O)/C(=C/C=C/c2ccco2)C(=O)NC1=S,62*,x,x,x,12,57*,24
O=C(c1ccc(Cl)cc1)C1CCCN(Cc2ccc3ncccc3c2)C1 (configuration not stated),-4,1,5,2,-9,x,x
O=C(O)c1ccccc1-c1ccc(C=C2C(=O)N(c3ccccc3)C(=S)N(c3ccccc3)C2=O)o1,42*,10,16,9,19,69*,9
O=C1NC(=O)N(Cc2ccco2)C(=O)/C1=C/c1cccn1CCOc1ccccc1Cl,43*,17,4,3,66*,2,-1
CCN(CC)c1ccc(N=Cc2c(O)n(-c3ccc(Cl)cc3)c(=O)[nH]c2=O)cc1,7,13,-9,-4,38,x,x
COc1ccc(CN2C(=O)NC(=O)/C(=C/c3ccoc3)C2=O)cc1,54*,8,13,-7,35,17,15

# Bioassay records from PubChem BioAssay.
